Source: PubChem BioAssay
Results filed as inconclusive are left out.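 Rule for the calls, unless noted: active = RAM network inhibition above 8.4% in each of two replicates, 3 SD over the compound average; inconclusive = above 8.4% inhibition in only one replicate; inactive = 8.4% inhibition or less in each replicate.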

Columns and labels:
[1] = S. cerevisiae growth inhibition in permissive medium (OD615), pilot counter-assay for S. cerevisiae lifespan shortening project, permissive growth control (AID 705;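 active = growth inhibition above 25% in both replicates, a cutoff set 3 SD above the mean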); conditions: OD615, 24 h, at 10 µM, active compounds read high
How it was run: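 System: engineered DeaD yeast; Medium: permissive raffinose/galactose medium; Compound dosing: 10 µM single dose, 0.25% DMSO; Incubation: 4 h cell pre-growth, 24 h exposure at 30 °C; Technique: OD at 615 nm; Evaluation: growth inhibition from lowered OD615 after 24 h.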

[2] = S. cerevisiae growth inhibition in restrictive medium, OD615, pilot screen, restrictive growth control, yeast lifespan reduction project (AID 706;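 active = growth inhibition above a set limit, 3 SD over mean compound inhibition, in both replicates, cut at about 43% in these data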;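 note: modified DeaD lifespan yeast strain shifted to restrictive glucose medium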); conditions: OD615, 48 h, at 10 µM, active compounds read high
How it was run: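 Material: modified S. cerevisiae; buffer or medium: CSMM-D glucose medium; doses: one concentration, 10 µM final, 0.25% DMSO; incubation: 48 h compound exposure at 30 °C; detection: optical density at 615 nm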

[3] = doxorubicin toxicity protection in MRP-1 cells – H69AR cells, CellTiter-Glo, duplicate, MRP-1 activator project, pilot screen (AID 807;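 active = viability increase at or above a cutoff of the median across tested compounds plus 3 SD, cut at about 8.5% in these data, passing the limit was not always enough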;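 note: compound pretreatment 18-22 h then 72 h combined with doxorubicin; 0% = doxorubicin alone and 100% = vehicle without doxorubicin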); conditions: H69AR viability with doxorubicin, CellTiter-Glo luminescence; at 10 µM; active compounds read high
[4] = viability of HCT116 without oncogenic beta-catenin – human colon tumor cells, pilot screen (AID 823;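 active = cell viability at or below a set limit in both duplicate runs, the limit being the all-compound median minus 4 SD, cut at about 23% in these data, passing the limit was not always enough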;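 note: 0% = wells killed by 20 µM Hyamine and 100% = untreated DMSO cell wells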); conditions: HCT116 beta-catenin knockout viability, CellTiter-Glo, 60 h; at 10 µM; active compounds read low
[5] = viability of PTEN-null HCT116 cells – cell-based, HCT116 clonal line, CellTiter-Glo, pilot screen (AID 824;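 active = viability at or below 27.92% in each of two runs, the all-compound median minus 4 SD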;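 note: 0% = 20 µM Hyamine control and 100% = vehicle cell control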); conditions: HCT116 PTEN-deleted viability, 60 h, at 10 µM, active compounds read low
[6] = RAM pathway blockade in budding yeast – dse1pr::URA3 reporter, 5-FOA selection, pilot screen (AID 869;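 active = inhibition over a set limit, the all-compound mean plus 3 SD, in both replicate runs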;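 note: 0% = DMSO wells with no growth and 100% = 10 µM 1-NA-PP1 with full growth; RAM network block rescues cells from 5-FOA so hits raise OD615 growth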); conditions: S. cerevisiae dse1pr::URA3 5-FOA growth, OD615, 2 d; at 10 µM; active compounds read high; strain carries analog-sensitive mutant Cbk1 kinase
[7] = RAM signaling pathway blockade in yeast – S. cerevisiae, Pdr1DBD-CYC8 efflux-inhibited sensitized strain, primary screen (AID 1298);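 note: 0% = DMSO untreated cells without growth and 100% = 10 µM 1-NA-PP1 full growth; higher means more yeast growth rescued from 5-FOA killing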; conditions: S. cerevisiae cbk1-as DSE1-URA3 strain, 5-FOA growth OD615, 2 d; at 50 µM; active compounds read high

CN(CCC#N)C(=O)Cn1nc(Cc2ccncc2)c2ccccc2c1=O
inactive: growth inhibition [1] -2.53% | growth inhibition [2] -1.35% | viability increase [3] 0.95% | viability [4] 102% | viability [5] 95.6% | inhibition [6] 0.515% | RAM network inhibition [7] 0.16%

CCOC(=O)c1sc(NC(=O)COC(=O)c2ccco2)nc1C
inactive: growth inhibition [1] 4.37% | growth inhibition [2] -12.7% | viability increase [3] -6.43% | viability [4] 87.7% | viability [5] 89.6% | inhibition [6] 1.39% | RAM network inhibition [7] 4.87%

CCCCC(=O)Nc1ccc(Br)cc1C(=O)O
inactive: growth inhibition [1] 5.08% | growth inhibition [2] -10.9% | viability increase [3] 0.11% | viability [4] 89.9% | viability [5] 97.8% | inhibition [6] 1.95% | RAM network inhibition [7] -1.59%

CN(C)C(=O)Nc1cnc2ccccc2c1
inactive: growth inhibition [1] 0.64% | growth inhibition [2] -11.9% | viability increase [3] -0.11% | viability [4] 104% | viability [5] 99.3% | inhibition [6] 1.16% | RAM network inhibition [7] 1.97%

Cc1cccc(N2CC(c3nc4ccccc4n3C)CC2=O)c1C (centres undefined)
inactive: growth inhibition [1] -8.87% | growth inhibition [2] 3.04% | viability increase [3] -3.04% | viability [4] 104% | viability [5] 95.2% | inhibition [6] 1.46% | RAM network inhibition [7] 3.58%

CCN1CCN(CC(O)COc2ccc(C(C)=O)cc2)CC1 (centres undefined)
inactive: growth inhibition [1] -5.8% | growth inhibition [2] -1.04% | viability increase [3] 0.34% | viability [4] 98.8% | viability [5] 100% | inhibition [6] 0.405% | RAM network inhibition [7] 0.31%

CCOC(=O)N1CCN(C(=O)CSc2nnc(Cn3c(=O)sc4ccccc43)n2C)CC1
inactive: growth inhibition [1] -12.9% | growth inhibition [2] -13% | viability increase [3] -2.25% | viability [4] 98.4% | viability [5] 95.8% | inhibition [6] 1.69% | RAM network inhibition [7] 1.9%

CC(=O)Nc1ccc(S(=O)(=O)Nc2nc3ccccc3nc2Sc2nncn2C)cc1
inactive: growth inhibition [1] 1.94% | growth inhibition [2] 11.7% | viability increase [3] -2.89% | viability [4] 98.1% | viability [5] 98.1% | inhibition [6] 1.86% | RAM network inhibition [7] 2.12%

CC1Cc2ccccc2C(=O)N1 (centres undefined)
inactive: growth inhibition [1] 0.58% | growth inhibition [2] 11.4% | viability increase [3] 0.15% | viability [4] 106% | viability [5] 99% | inhibition [6] 0.36% | RAM network inhibition [7] 3.5%

CCOC(=O)c1c(C)oc2ccc(OC(=O)N3CCOCC3)cc12
inactive: growth inhibition [1] -16.1% | growth inhibition [2] 0.815% | viability increase [3] -1.36% | viability [4] 93.8% | viability [5] 89.6% | inhibition [6] 0.115% | RAM network inhibition [7] 0.98%

CC1CC(C)CN(CCCNC(=O)Cc2c(C(=O)O)[nH]c3ccccc23)C1 (centres undefined)
inactive: growth inhibition [1] -11.5% | growth inhibition [2] -13.5% | viability increase [3] -0.1% | viability [4] 103% | viability [5] 99.6% | inhibition [6] 0.68% | RAM network inhibition [7] 1.78%

COc1ccc(CNc2nc3c(c(=O)[nH]c(=O)n3C)n2Cc2ccccc2C)cc1
inactive: growth inhibition [1] -14.8% | growth inhibition [2] -13.7% | viability increase [3] -4.3% | viability [4] 96.2% | viability [5] 89.5% | inhibition [6] 2.08% | RAM network inhibition [7] 2.1%

COc1cc(S(=O)(=O)N2CCN(c3ccccc3)CC2)ccc1Cl
inactive: growth inhibition [1] -16.9% | growth inhibition [2] -14% | viability increase [3] -3.07% | viability [4] 95.1% | viability [5] 95.3% | inhibition [6] 0.17% | RAM network inhibition [7] 6.95%

CCCC(=O)NC(C)c1nc2ccccc2n1C(C)C (centres undefined)
inactive: growth inhibition [1] -10.7% | growth inhibition [2] -16.6% | viability increase [3] 0.47% | viability [4] 97.5% | viability [5] 91.2% | inhibition [6] 0.475% | RAM network inhibition [7] 2.52%

CCCCOC(=O)Cc1c(O)c2ccccc2[nH]c1=O
inactive: growth inhibition [1] 10.9% | growth inhibition [2] 12.5% | viability increase [3] -1.82% | viability [4] 102% | viability [5] 93.2% | inhibition [6] 1.82% | RAM network inhibition [7] -0.98%

CC1CCN(CC(=O)N2c3ccccc3CCc3ccccc32)CC1
inactive: growth inhibition [1] -14.5% | growth inhibition [2] -19.2% | viability increase [3] -1.57% | viability [4] 87.5% | viability [5] 90% | inhibition [6] 4.08% | RAM network inhibition [7] 4.24%

CN(C)CCNC(=O)c1cc2cc(Br)ccc2oc1=O
inactive: growth inhibition [1] -22.2% | growth inhibition [2] -8.59% | viability increase [3] -2.26% | viability [4] 81.6% | viability [5] 84.5% | inhibition [6] 0.755% | RAM network inhibition [7] 2.26%
